From ChEMBL document CHEMBL1144480, “Study on the substituents' effects of a series of synthetic chalcones against the yeast Candida albicans” (2007)
Values after ≈ are worked out from the molar mass of the structure shown. Active and inactive are the calls of the source. No cut-off for these calls is given here.

Tests used:
Candida albicans [1] = assay: Antifungal activity against Candida albicans Berhaut 62I after 24 hrs; type: functional
How it was run: (§1)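 Serial dilutions of each chalcone in meat-pepton broth in tubes; inoculum 10⁵ cells/ml; 37 °C, 24 h. MIC taken as the lowest dilution with no visible growth against inoculated drug-free broth. Tubes without visible growth streaked onto meat-pepton agar, 37 °C, 24 h, and checked for growth.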

Candida albicans [2] = assay: Growth inhibition of Candida albicans Berhaut 62I by agar cup method; type: functional
How it was run: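 Each well received 100 µl of sample dissolved in 96% EtOH. Pre-diffusion at 4 °C for 2 h, then 37 °C for 48 h. Read-out was inhibitory zone diameter, with ≥15 mm initially counted as active. Pure solvent served as control.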

Candida albicans [3] = assay: Antifungal activity against Candida albicans Berhaut 62I in meat-pepton broth; type: functional; how it was run: as §1
Candida albicans [4] = assay: Antifungal activity against Candida albicans Berhaut 62I at 2000 ug/ml; type: functional, organism-based
[5] = Candida albicans, Berhaut 62I, read-out: MIC

MIC (Candida albicans [1]) [µg/mL]	MIC (Candida albicans [3]; [5]) [µg/mL]	MIC (Candida albicans [3]) [µg/mL]	SMILES	inhibition zone (IZ) (Candida albicans [2]) [mm]	Activity (Candida albicans [4])
250 (≈ 869 µM)	250 (≈ 869 µM)		O=C(/C=C/c1ccc([N+](=O)[O-])cc1)c1ccc(Cl)cc1	15	
500 (≈ 1680 µM)	500 (≈ 1680 µM)		COc1cc(C(=O)/C=C/c2ccccc2)cc(OC)c1OC	0	
250 (≈ 1110 µM)	250 (≈ 1110 µM)		O=C(/C=C/c1cccc(O)c1)c1ccccc1 [3-HYDROXY CHALCONE]	17	
250 (≈ 1070 µM)	250 (≈ 1070 µM)		N#Cc1ccc(/C=C/C(=O)c2ccccc2)cc1	17	
500 (≈ 1460 µM)	500 (≈ 1460 µM)		COc1cc(C(=O)/C=C/c2ccc(N(C)C)cc2)cc(OC)c1OC	0	
500 (≈ 1970 µM)	500 (≈ 1970 µM)		COc1ccc(/C=C/C(=O)c2ccccc2)cc1O	0	
31.2 (≈ 139 µM)	31.2 (≈ 139 µM)		O=C(/C=C/c1ccccc1O)c1ccccc1	21	
500 (≈ 1500 µM)	500 (≈ 1500 µM)		COc1cc(C(=O)/C=C/c2ccc(Cl)cc2)cc(OC)c1OC	0	
500 (≈ 1830 µM)	500 (≈ 1830 µM)		COc1ccc(/C=C/C(=O)c2ccc(Cl)cc2)cc1	0	
500 (≈ 2250 µM)	500 (≈ 2250 µM)		Cc1ccc(/C=C/C(=O)c2ccccc2)cc1	0	
			O=C(/C=C/c1ccccc1)/C=C/c1ccccc1		inactive
500 (≈ 1950 µM)	500 (≈ 1950 µM)		Cc1ccc(/C=C/C(=O)c2ccc(Cl)cc2)cc1	0	
500 (≈ 1670 µM)	500 (≈ 1670 µM)		CC(=O)Nc1ccc(/C=C/C(=O)c2ccc(Cl)cc2)cc1	0	
125 (≈ 483 µM)	125 (≈ 483 µM)		O=C(/C=C/c1cccc(O)c1)c1ccc(Cl)cc1	20	
			O=C(/C=C/C=C/c1ccccc1)c1ccccc1		inactive
500 (≈ 1730 µM)	500 (≈ 1730 µM)		COc1ccc(/C=C/C(=O)c2ccc(Cl)cc2)cc1O	0	
125 (≈ 392 µM)	62.5 (≈ 196 µM)		COc1cc(/C=C/C(=O)c2ccc(Cl)cc2)cc(OC)c1O	15	
250 (≈ 866 µM)	62.5 (≈ 216 µM)		COc1cc(/C=C/C(=O)c2ccc(Cl)cc2)ccc1O	19	
62.5 (≈ 260 µM)	62.5 (≈ 260 µM)		O=C(/C=C/c1ccc(O)c(O)c1)c1ccccc1	15	
62.5 (≈ 228 µM)	62.5 (≈ 228 µM)		O=C(/C=C/c1ccc(O)c(O)c1)c1ccc(Cl)cc1	14	
250 (≈ 987 µM)	250 (≈ 987 µM)		O=C(/C=C/c1ccc([N+](=O)[O-])cc1)c1ccccc1	17	
500 (≈ 2060 µM)	500 (≈ 2060 µM)		O=C(/C=C/c1ccc(Cl)cc1)c1ccccc1 [4-CHLORO CHALCONE]	0	
62.5 (≈ 242 µM)	62.5 (≈ 242 µM)		O=C(/C=C/c1ccc(O)cc1)c1ccc(Cl)cc1	21	

MIC (Candida albicans [1]) [µg/mL]	MIC (Candida albicans [3]; [5]) [µg/mL]	MIC (Candida albicans [3]) [µg/mL]	SMILES	inhibition zone (IZ) (Candida albicans [2]) [mm]	Activity (Candida albicans [4])
500 (≈ 1550 µM)	500 (≈ 1550 µM)		COc1cc(C(=O)/C=C/c2ccc(C#N)cc2)cc(OC)c1OC	0	
500 (≈ 1880 µM)	500 (≈ 1880 µM)		CC(=O)Nc1ccc(/C=C/C(=O)c2ccccc2)cc1	0	
500 (≈ 1830 µM)	62.5 (≈ 229 µM)		COc1cccc(/C=C/C(=O)c2ccc(Cl)cc2)c1	15	
500 (≈ 1500 µM)	62.5 (≈ 188 µM)		COc1cc(/C=C/C(=O)c2ccc(Cl)cc2)cc(OC)c1OC	0	
500 (≈ 1990 µM)	500 (≈ 1990 µM)		CN(C)c1ccc(/C=C/C(=O)c2ccccc2)cc1	0	
62.5 (≈ 242 µM)	62.5 (≈ 242 µM)		O=C(/C=C/c1ccccc1O)c1ccc(Cl)cc1	16	
500 (≈ 2100 µM)	500 (≈ 2100 µM)		COc1ccc(/C=C/C(=O)c2ccccc2)cc1 [4-METHOXY CHALCONE]	0	
500 (≈ 1600 µM)	500 (≈ 1600 µM)		COc1cc(C(=O)/C=C/c2ccc(C)cc2)cc(OC)c1OC	0	
62.5 (≈ 246 µM)	62.5 (≈ 246 µM)		COc1cccc(/C=C/C(=O)c2ccccc2)c1O	12	
			O=C(/C=C/C=C/c1ccccc1)/C=C/C=C/c1ccccc1		inactive
500 (≈ 1650 µM)	62.5 (≈ 206 µM)	62.5 (≈ 206 µM)	COc1ccc(/C=C/C(=O)c2ccc(Cl)cc2)cc1OC	0	
500 (≈ 1410 µM)	500 (≈ 1410 µM)		COc1cc(C(=O)/C=C/c2ccc(NC(C)=O)cc2)cc(OC)c1OC	0	
62.5 (≈ 279 µM)	62.5 (≈ 279 µM)		O=C(/C=C/c1ccc(O)cc1)c1ccccc1 [4-HYDROXYCHALCONE]	15	
250 (≈ 934 µM)	250 (≈ 934 µM)		N#Cc1ccc(/C=C/C(=O)c2ccc(Cl)cc2)cc1	23	
500 (≈ 1730 µM)	500 (≈ 1730 µM)		COc1cccc(/C=C/C(=O)c2ccc(Cl)cc2)c1O	0	
500 (≈ 2060 µM)	500 (≈ 2060 µM)		O=C(/C=C/c1ccccc1)c1ccc(Cl)cc1	0	
125 (≈ 600 µM)	125 (≈ 600 µM)		O=C(/C=C/c1ccccc1)c1ccccc1 [CHALCONE]	30	
500 (≈ 1800 µM)	500 (≈ 1800 µM)		O=C(/C=C/c1ccc(Cl)cc1)c1ccc(Cl)cc1 [4',4-DICHLOROCHALCONE]	0	
	62.5 (≈ 248 µM)		O=C(/C=C/c1ccc2c(c1)OCO2)c1ccccc1		
500 (≈ 1520 µM)	500 (≈ 1520 µM)		COc1ccc(/C=C/C(=O)c2cc(OC)c(OC)c(OC)c2)cc1	0	
	62.5 (≈ 190 µM)		COc1cccc(/C=C/C(=O)c2cc(OC)c(OC)c(OC)c2)c1		
500 (≈ 1750 µM)	500 (≈ 1750 µM)		CN(C)c1ccc(/C=C/C(=O)c2ccc(Cl)cc2)cc1	0	
500 (≈ 1740 µM)	62.5 (≈ 218 µM)		O=C(/C=C/c1ccc2c(c1)OCO2)c1ccc(Cl)cc1	0	
